Data from ChEMBL document CHEMBL4396897, “Potent 5-Cyano-6-phenyl-pyrimidin-Based Derivatives Targeting DCN1-UBE2M Interaction” (J Med Chem, 2019).
Calls of active or inactive are those of the source. The rule behind the calls is not given here.

Columns and labels:
[1] = molecular target: T1, DCN1-like protein 1/NEDD8-conjugating enzyme Ubc12 (Homo sapiens) (UniProt Q96GG9+P61081); experiment: Inhibition of DCN1-UBE2M protein-protein interaction in human PC9 cells assessed as increase in HO-1 accumulation at 3 uM incubated for 24 hrs by Western blot analysis; assay type: cell-based
Outline: (§1)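 H1975 and PC9 cells seeded at 1×10⁶ cells, incubated overnight, then treated 24h with compound (0, 0.3, 1, 10 and 20 μM in methods; 3 μM also listed in text). Lysates cleared at 12,000×g, 20 min, 4°C, protein by BCA, SDS–PAGE, nitrocellulose, primary antibodies overnight at 4°C, HRP secondary, ECL. Densitometry normalised to GAPDH; three experiments.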

[2] = molecular target: T1, DCN1-like protein 1/NEDD8-conjugating enzyme Ubc12 (Homo sapiens); experiment: Inhibition of DCN1-UBE2M protein-protein interaction in human NCI-H1975 cells assessed as increase in NQO1 accumulation at 3 uM incubated for 24 hrs by Western blot analysis; assay type: cell-based; outline: as §1
[3] = molecular target: T1, DCN1-like protein 1/NEDD8-conjugating enzyme Ubc12 (Homo sapiens); experiment: Inhibition of DCN1-UBE2M protein-protein interaction in human PC9 cells assessed as increase in NQO1 accumulation at 3 uM incubated for 24 hrs by Western blot analysis; assay type: cell-based; outline: as §1
[4] = molecular target: T1, DCN1-like protein 1/NEDD8-conjugating enzyme Ubc12 (Homo sapiens); experiment: Inhibition of DCN1-UBE2M protein-protein interaction in human NCI-H1975 cells assessed as increase in NRF2 accumulation at 3 uM incubated for 24 hrs by Western blot analysis; assay type: cell-based; outline: as §1
[5] = molecular target: T1, DCN1-like protein 1/NEDD8-conjugating enzyme Ubc12 (Homo sapiens); experiment: Inhibition of DCN1-UBE2M protein-protein interaction in human PC9 cells assessed as increase in NRF2 accumulation at 3 uM incubated for 24 hrs by Western blot analysis; assay type: cell-based; outline: as §1
[6] = molecular target: T2, NEDD8-activating enzyme E1 catalytic subunit (Homo sapiens) (UniProt Q8TBC4); experiment: Inhibition of NEDD8-activating enzyme E1C (unknown origin) assessed as effect on NEDD8/UBE2M complex formation at 10 to 20 uM pre-incubated for 10 mins followed by Mg-ATP addition after 60 mins by SDS-PAGE analysis
T2 sequence (whole entry): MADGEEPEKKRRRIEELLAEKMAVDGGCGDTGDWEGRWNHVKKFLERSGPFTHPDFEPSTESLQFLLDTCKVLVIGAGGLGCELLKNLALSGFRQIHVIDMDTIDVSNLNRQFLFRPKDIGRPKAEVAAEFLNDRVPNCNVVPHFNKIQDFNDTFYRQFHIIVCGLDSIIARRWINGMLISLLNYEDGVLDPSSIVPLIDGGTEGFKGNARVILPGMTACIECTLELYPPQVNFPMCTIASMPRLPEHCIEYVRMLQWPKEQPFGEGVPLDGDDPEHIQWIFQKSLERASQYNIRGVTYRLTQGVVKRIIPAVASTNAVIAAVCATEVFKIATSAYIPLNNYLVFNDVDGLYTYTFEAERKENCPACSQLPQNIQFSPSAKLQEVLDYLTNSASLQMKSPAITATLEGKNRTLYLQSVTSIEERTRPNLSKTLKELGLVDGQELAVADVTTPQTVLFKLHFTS
Outline: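 Cell-free NEDD8~UBE2M formation: NEDD8 E1 mixed with NEDD8, UBE2M and compound (10 and 20µM reference inhibitor, or 1, 10 and 100µM test compound) in reaction buffer, 10 min at room temperature. Started with Mg-ATP, incubated 60 min at 37°C, then 1mM DTT and non-reducing loading buffer added. Resolved on 12% SDS-PAGE.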

[7] = molecular target: T1, DCN1-like protein 1/NEDD8-conjugating enzyme Ubc12 (Homo sapiens); experiment: Inhibition of DCN1-UBE2M protein-protein interaction in human NCI-H1975 cells assessed as increase in HO-1 accumulation at 3 uM incubated for 24 hrs by Western blot analysis; assay type: cell-based; outline: as §1

T1 sequence (P61081 whole entry, looked up): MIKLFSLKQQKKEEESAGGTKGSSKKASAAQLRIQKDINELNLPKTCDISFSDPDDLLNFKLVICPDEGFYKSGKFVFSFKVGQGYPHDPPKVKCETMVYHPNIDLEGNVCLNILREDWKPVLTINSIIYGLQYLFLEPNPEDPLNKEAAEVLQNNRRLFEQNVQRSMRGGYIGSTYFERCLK
T1 sequence (Q96GG9 whole entry, looked up): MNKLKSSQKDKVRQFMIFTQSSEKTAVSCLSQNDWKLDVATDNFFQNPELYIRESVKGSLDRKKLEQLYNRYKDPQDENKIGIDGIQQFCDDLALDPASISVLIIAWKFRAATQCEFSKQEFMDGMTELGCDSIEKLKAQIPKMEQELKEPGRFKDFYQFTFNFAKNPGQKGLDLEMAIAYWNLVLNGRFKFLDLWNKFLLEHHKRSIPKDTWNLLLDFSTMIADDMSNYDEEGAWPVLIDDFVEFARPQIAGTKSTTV

inhibition [1]: Active
inhibition [2]: Active
inhibition [3]: Active
inhibition [4]: Active
inhibition [5]: Active
inhibition [6]: Active
inhibition [7]: Active
Compound: NS(=O)(=O)OC[C@@H]1C[C@@H](n2ccc3c(N[C@H]4CCc5ccccc54)ncnc32)C[C@@H]1O
